Structures are written as SMILES. In brackets after ≈: the same amount, converted by molar mass. Activity calls are given as the source filed them. The rule behind the calls is not given here.

Data set [1] has as its target T1, Bile acid receptor (Homo sapiens) (UniProt Q96RI1).
T1 sequence (whole entry): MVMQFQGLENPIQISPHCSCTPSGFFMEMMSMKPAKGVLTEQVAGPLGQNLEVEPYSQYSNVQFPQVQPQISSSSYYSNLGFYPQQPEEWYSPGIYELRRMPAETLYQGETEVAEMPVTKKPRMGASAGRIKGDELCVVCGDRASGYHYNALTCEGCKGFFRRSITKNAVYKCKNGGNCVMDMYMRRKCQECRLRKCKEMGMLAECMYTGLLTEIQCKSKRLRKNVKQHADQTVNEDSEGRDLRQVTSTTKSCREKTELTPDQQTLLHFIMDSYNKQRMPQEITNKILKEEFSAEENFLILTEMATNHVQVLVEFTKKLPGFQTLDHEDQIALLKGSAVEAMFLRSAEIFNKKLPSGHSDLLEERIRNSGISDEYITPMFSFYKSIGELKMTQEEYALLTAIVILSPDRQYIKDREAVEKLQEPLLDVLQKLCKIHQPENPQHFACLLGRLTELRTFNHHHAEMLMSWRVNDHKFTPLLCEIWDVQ
Briefly: Agonist activity at C-terminal Gal4-tagged human FXR (187 to 472 residues) expressed in HEK-293 cells co-expressing pFRluc by mammalian one hybrid assay relative to GW4064. It is filed as cell-based. Particulars: HEK293. Summed up: (§1)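 Transient transfection of HEK293 cells with Gal4 DBD–human FXR LBD (187–472) chimera under CMV promoter plus pFRluc Gal4-driven firefly luciferase reporter. Cells treated with serial compound dilutions. EC50 from at least three experiments; efficacy is extrapolated maximum signal of the dose-response, GW4064 set to 100%.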

Data set [2] has as its target T2, Bile acid receptor (Homo sapiens, UniProt Q96RI1).
T2 sequence (Q96RI1 whole entry): T1 sequence (whole entry)
The data set can be described thus: Agonist activity at GST-tagged FXR LBD (187 to 472 residues) (unknown origin) assessed as FXR interaction with b-CPSSHSSLTERHKILHRLLQEGSPS-COOH by FRET assay.

In data set [3] the target is T1, Bile acid receptor (Homo sapiens). The data set can be described thus: Agonist activity at GST-tagged FXR LBD (187 to 472 residues) (unknown origin) assessed as FXR interaction with b-CPSSHSSLTERHKILHRLLQEGSPS-COOH by FRET assay relative to GW4064.
Data set [4] has as its target T2, Bile acid receptor. The data set can be described thus: Agonist activity at C-terminal Gal4-tagged human FXR (187 to 472 residues) expressed in HEK-293 cells co-expressing pFRluc by mammalian one hybrid assay. The data set is classed as cell-based, HEK293. Summed up: as §1
Data set [5] can be described thus: Oral bioavailability in C57BL/6J mouse at 5 mg/kg. The data set is classed as ADME, organism-based. The settings on record: in vivo. Summed up:
(§2)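 Mice dosed 5 mg/kg orally and 1 mg/kg intravenously; bioavailability from both arms, all other parameters (AUC, Cmax, T1/2, Cl/F, Vd/F) calculated from the oral arm.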

Data set [6] in a line: Permeability of the compound assessed as compound enrichment in membrane compartment measured after 16 hrs by PAMPA assay relative to control. The data set is classed as ADME. The procedure, abridged:
(§3)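 PAMPA, 16 h at rt. Flux = [C_acceptor/(C_donor + C_acceptor)] × 100 × 2. Membrane enrichment = C_membrane × 2/(C_acceptor + C_donor), membrane phase extracted into a volume equal to the acceptor or donor compartment.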

A short description of data set [7]: Half life in C57BL/6J mouse at 5 mg/kg, po and 1 mg/kg, iv. The settings on record: in vivo. It is filed as ADME, organism-based. Summed up: as §2
Data set [8] in a line: AUC in C57BL/6J mouse at 5 mg/kg, po and 1 mg/kg, iv. It is filed as ADME, organism-based. Particulars: in vivo. Summed up: as §2
Data set [9] in a line: Apparent oral volume of distribution in C57BL/6J mouse at 5 mg/kg. It is filed as ADME, organism-based. The settings on record: in vivo. The procedure, abridged: as §2
Data set [10] can be described thus: Cmax in C57BL/6J mouse at 5 mg/kg, po and 1 mg/kg, iv. It is filed as ADME, organism-based. Particulars: in vivo. Summed up: as §2
The nature of data set [11]: Aqueous solubility of the compound. It is filed as physicochemical. The settings on record: buffer.
A short description of data set [12]: Permeability of the compound assessed as compound influx measured after 16 hrs by PAMPA assay. The data set is classed as ADME. Summed up: as §3
A short description of data set [13]: Apparent oral clearance in C57BL/6J mouse at 5 mg/kg. It is filed as ADME, organism-based. Particulars: in vivo. Summed up: as §2
The test system of data set [14] is Mus musculus. Briefly: Reduction in total triglyceride level in high fat diet enriched with cholesterol fed C57BL/6J mouse plasma at 10 mg/kg, po through gavage for 10 days measured after 4 hrs of final dosage relative to vehicle treated-control. The data set is classed as functional, organism-based. Summed up: (§4)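 C57BL/6J mice pre-fed and kept on high fat diet (60% kcal fat) with 1% (w/w) cholesterol; 10 mg/kg by oral gavage for 10 days. Plasma total cholesterol and triglycerides taken at sacrifice 4 h after final dose, expressed as % change versus vehicle group.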

In data set [15] the test system is Mus musculus. The data set can be described thus: Reduction in total cholesterol level in high fat diet enriched with cholesterol fed C57BL/6J mouse plasma at 10 mg/kg, po through gavage for 10 days measured after 4 hrs of final dosage relative to vehicle treated-control. It is filed as functional, organism-based. Summed up: as §4

Turning to `Cn1nc(C(=O)O)c2ccc(C3CC3c3ccc(OCc4c(-c5c(Cl)cccc5Cl)noc4C4CC4)cc3Cl)cc21` (racemic), the Efficacy in [1] is 84%; in data set [3], 104%. For the same compound, the half-maximal effective concentration (EC50) was 13 nM at Bile acid receptor [2] and 14 nM at Bile acid receptor [4].
As for `CCO[C@]1(c2ccc(OCc3c(-c4c(Cl)cccc4Cl)noc3C3CC3)cc2Cl)C[C@H](c2cccc(C(=O)O)c2)C1`, the Efficacy in data set [1] was 89%; in data set [3], 94%. For the same compound, the half-maximal effective concentration (EC50) on Bile acid receptor [2] turned out to be 277 nM; at Bile acid receptor [4] it was 220 nM.
The matching figures for `CO[C@]1(c2ccc(OCc3c(-c4c(Cl)cccc4Cl)noc3C3CC3)cc2Cl)C[C@H](c2cccc(C(=O)O)c2)C1`: 75%, 93%, 79 nM and 102 nM.
For `O=C(O)CNC(=O)c1ccc(C2CC2c2ccc(OCc3c(-c4c(Cl)cccc4Cl)noc3C3CC3)cc2Cl)cc1` (racemic) the same measures were 58%, 100%, 150 nM and 209 nM.
With `O=C(O)c1ccc([C@@H]2C[C@H]2c2ccc(OCc3c(-c4c(Cl)cccc4Cl)noc3C3CC3)cc2Cl)cc1`, the Efficacy came to 89% in [1] and 99% in data set [3]. Also, the EC50 at Bile acid receptor [2] is 80 nM; on Bile acid receptor [4], 47 nM.
In turn, `O=C(O)c1cccc(C2CC2c2ccc(OCc3c(-c4c(Cl)cccc4Cl)noc3C3CC3)cc2Cl)c1` (racemic) displayed a bioavailability in [5] of 53%. The “fold change (FC)” value in data set [6] amounted to 33. The Efficacy in data set [1] was determined as 87%; in data set [3], 102%. Besides, the half-life in [7] is 1 h. Also, in [8], the area under the curve (AUC) is 800 ng·h/mL. In addition, the Vd/F in data set [9] turned out to be 4.7 L/kg. In addition, the EC50 amounted to 32 nM at Bile acid receptor [2] and 34 nM on Bile acid receptor [4]. In data set [10], this compound gave a Cmax of 1060 ng/mL. Moreover, the concentration in solution in [11] (solubility) was 20 µM (≈ 11.1 µg/mL). In addition, in data set [12], the permeability is on record as 17%. Also, the CL/F in data set [13] turned out to be 55 mL/min/kg.
In the case of `O=C(O)c1cccc(N2CC(O)(c3ccc(OCc4c(-c5c(Cl)cccc5Cl)noc4C4CC4)cc3Cl)C2)c1`, the “fold change (FC)” value in [6] was 40. Besides, the Efficacy in data set [1] was determined as 94%; in [3] it was 97%. At Bile acid receptor [2], the EC50 is 54 nM. For the same compound, the permeability in data set [12] amounted to 27%.
`CC(C)n1nc(C(=O)O)cc1[C@@H]1C[C@H]1c1ccc(OCc2c(-c3c(Cl)cccc3Cl)noc2C2CC2)cc1Cl`: the Efficacy in data set [1] was 79%; in data set [3] it was 101%. For the same compound, the EC50 at Bile acid receptor [2] and at Bile acid receptor [4] was 4 nM in each case.
In the case of `CS(=O)(=O)NC(=O)c1ccc([C@@H]2C[C@H]2c2ccc(OCc3c(-c4c(Cl)cccc4Cl)noc3C3CC3)cc2Cl)cc1`, the Efficacy in data set [1] turned out to be 81%; in [3], 94%. The concentration giving a half-maximal response (EC50) was 48 nM on Bile acid receptor [2] and 44 nM at Bile acid receptor [4].
As to `O=C(O)c1cccc([C@@H]2C[C@H]2c2ccc(OCc3c(-c4c(Cl)cccc4Cl)noc3C3CC3)cc2Cl)c1`, the outcome in the data set on Mus musculus [14] and with Mus musculus [15] was inactive. The Efficacy in data set [1] was found to be 98%; in data set [3] it was 100%. In addition, the results for the EC50 at Bile acid receptor [2] and on Bile acid receptor [4] were 18 nM and 29 nM, respectively.
`O=C(O)c1ccc(C2CC2c2ccc(OCc3c(-c4c(Cl)cccc4Cl)noc3C3CC3)cc2Cl)cn1` (configuration not stated): the Efficacy was 68% in data set [1] and 101% in data set [3]. Further, the EC50 came to 66 nM on Bile acid receptor [2] and 57 nM on Bile acid receptor [4].
For `CS(=O)(=O)NC(=O)c1ccc(C2CC2c2ccc(OCc3c(-c4c(Cl)cccc4Cl)noc3C3CC3)cc2Cl)cc1` (racemic) the same measures were 88%, 100%, 90 nM and 44 nM.
For `O=C(O)c1ccc([C@H]2C[C@@H]2c2ccc(OCc3c(-c4c(Cl)cccc4Cl)noc3C3CC3)cc2Cl)cc1` [PX-102] the same measures were 71%, 100%, 1090 nM and 186 nM.
For `O=C(NCCS(=O)(=O)O)c1ccc(C2CC2c2ccc(OCc3c(-c4c(Cl)cccc4Cl)noc3C3CC3)cc2Cl)cc1` (racemic) the same measures were 34%, 98%, 76 nM and 1370 nM.
Regarding `O=C(O)c1cncc(C2CC2c2ccc(OCc3c(-c4c(Cl)cccc4Cl)noc3C3CC3)cc2Cl)c1` (configuration not stated), the results for the Efficacy in data set [1] and in data set [3] were 73% and 103%, respectively. Further, the 50% effective concentration (EC50) on Bile acid receptor [2] was 10 nM; at Bile acid receptor [4], 14 nM. Moreover, in [11], the solubility amounted to 165 µM (≈ 91.7 µg/mL).
As to `O=C(O)c1cccc([C@H]2C[C@@H](c3ccc(OCc4c(-c5c(Cl)cccc5Cl)noc4C4CC4)cc3Cl)C2)c1`, the Efficacy stood at 88% in data set [1] and 99% in data set [3]. For the same compound, the EC50 is 77 nM at Bile acid receptor [2] and 92 nM on Bile acid receptor [4].
The matching figures for `Cn1nc(C(=O)O)c2ccc([C@H]3C[C@](O)(c4ccc(OCc5c(-c6c(Cl)cccc6Cl)noc5C5CC5)cc4Cl)C3)cc21`: 82%, 99%, 19 nM and 50 nM.
For `O=C(O)c1ccc([C@H]2C[C@](O)(c3ccc(OCc4c(-c5c(Cl)cccc5Cl)noc4C4CC4)cc3Cl)C2)cc1`, the bioavailability in [5] came out at 41%. In [6], the “fold change (FC)” value is reported as 9. Moreover, the Efficacy worked out at 71% in data set [1] and 105% in data set [3]. Moreover, the half-life in data set [7] was 1.1 h. In data set [8], this compound showed an AUC of 180 ng·h/mL. The Vd/F in [9] is 3.9 L/kg. For the same compound, the EC50 came out at 24 nM at Bile acid receptor [2] and 63 nM at Bile acid receptor [4]. The compound further yielded a Cmax in [10] of 96 ng/mL. Also, the concentration in solution in data set [11] (solubility) came to 192 µM (≈ 112 µg/mL). The permeability in data set [12] is given as 21%. In addition, in data set [13], the apparent clearance (CL/F) stood at 190 mL/min/kg.
Take `O=C(O)c1cccc([C@H]2C[C@H](c3ccc(OCc4c(-c5c(Cl)cccc5Cl)noc4C4CC4)cc3Cl)C2)c1`: in data set [6], the “fold change (FC)” value is reported as 319. Further, the Efficacy in data set [1] worked out at 89%; in [3] it was 100%. The EC50 at Bile acid receptor [2] came to 24 nM; on Bile acid receptor [4] it was 15 nM. Also, in data set [12], the permeability amounted to 0%.
Regarding `Clc1cc(OCc2c(-c3c(Cl)cccc3Cl)noc2C2CC2)ccc1C1CC1c1ccc(-c2nnn[nH]2)nc1` (configuration not stated), the Efficacy stood at 79% in data set [1] and 101% in data set [3]. Moreover, the values for the EC50 on Bile acid receptor [2] and at Bile acid receptor [4] were 131 nM and 111 nM, respectively.
For `O=C(O)c1cccc([C@H]2C[C@@H]2c2ccc(OCc3c(-c4c(Cl)cccc4Cl)noc3C3CC3)cc2Cl)c1` the same measures were 88%, 101%, 219 nM and 90 nM.
As to `O=C(O)c1cccc([C@H]2C[C@](OCCO)(c3ccc(OCc4c(-c5c(Cl)cccc5Cl)noc4C4CC4)cc3Cl)C2)c1`, the Efficacy in [1] turned out to be 68%; in [3], 97%. In addition, the half-maximal effective concentration (EC50) stood at 373 nM on Bile acid receptor [2] and 377 nM on Bile acid receptor [4].
